Publication PMC9436332 (Proceedings of the National Academy of Sciences of the …, 2022)
“Also recorded” adds a separate entry of the source.

Key:
mouse DRG neurons = assay: Vacor-induced neurite degeneration in mouse DRG neurons; assay type: cell-based; conditions: for Degeneration Index (%): +50 μM Vacor alone
rat DRG neurons = assay type: cell-based; conditions: 48 h
[1] = tested on: quantified cysteines in the human proteome (22Rv1 cells); assay: Cysteine-directed MS-ABPP; assay type: binding; conditions: 20 µM, 3 h, in situ; 22Rv1 and Ramos
Procedure, shortened: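 22Rv1 cells were plated at 15 million cells per 15-cm dish and treated the next day. Ramos cells were adjusted to 3 × 10⁶ cells/mL and rested 30 min before treatment. Cells got 20 μM test compound in situ for 3 h, then were washed in cold DPBS and frozen. Cells were probe-sonicated in cold PBS, and 2 mg/mL lysate was labelled with IA-DTB (10 mM DMSO stock) for 1 h at room temperature in the dark. Cysteines were quantified by LC-MS/MS/MS against DMSO.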

SARM1-C311A = assay: Gel-ABPP, in situ, SARM1-C311A mutant expressed in HEK293T cells; assay type: binding, human; conditions: 20 µM, 1 h
Procedure, shortened: (§1)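 N-terminally FLAG-tagged human SARM1 (WT or C311A) was transiently expressed in HEK293T cells and treated 48 h post-transfection. Cells got either alkyne probe alone (20 μM, 1 h, in situ) or 3 h compound pretreatment followed by probe. Lysates (ice-cold DPBS with protease inhibitors, 1.0 mg/mL) underwent 1 h CuAAC with rhodamine-azide/TCEP/TBTA/CuSO₄. Analysis was SDS-PAGE in-gel fluorescence with background-subtracted band intensities; IC₅₀ by four-parameter fit; three independent experiments.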

mouse SARM1 = assay: Gel-ABPP, in situ, mouse SARM1 recombinantly expressed in HEK293T cells; assay type: binding; conditions: 20 µM, 1 h, compared with human SARM1
WT-SARM1 [2] = assay: Gel-ABPP, in vitro treatment, WT-SARM1 recombinantly expressed in HEK293T cells; assay type: binding, human; conditions: 1 h; for effect of metabolite on MY-13B engagement of SARM1: 0.125-1 mM, MY-13B 20 µM
WT-SARM1 [3] = assay: Gel-ABPP, in situ, WT-SARM1 recombinantly expressed in HEK293T cells; assay type: binding, human; conditions: 1 h
Procedure, shortened: as §1

SARM1 = conditions: cited from earlier work
endogenous SARM1 = molecular target: T1, endogenous SARM1 (Homo sapiens, UniProt Q6SZW1); assay type: cell-based; conditions: SH-SY5Y cells, vacor 50 µM, 0-8 h
T1 sequence (Q6SZW1 28-724): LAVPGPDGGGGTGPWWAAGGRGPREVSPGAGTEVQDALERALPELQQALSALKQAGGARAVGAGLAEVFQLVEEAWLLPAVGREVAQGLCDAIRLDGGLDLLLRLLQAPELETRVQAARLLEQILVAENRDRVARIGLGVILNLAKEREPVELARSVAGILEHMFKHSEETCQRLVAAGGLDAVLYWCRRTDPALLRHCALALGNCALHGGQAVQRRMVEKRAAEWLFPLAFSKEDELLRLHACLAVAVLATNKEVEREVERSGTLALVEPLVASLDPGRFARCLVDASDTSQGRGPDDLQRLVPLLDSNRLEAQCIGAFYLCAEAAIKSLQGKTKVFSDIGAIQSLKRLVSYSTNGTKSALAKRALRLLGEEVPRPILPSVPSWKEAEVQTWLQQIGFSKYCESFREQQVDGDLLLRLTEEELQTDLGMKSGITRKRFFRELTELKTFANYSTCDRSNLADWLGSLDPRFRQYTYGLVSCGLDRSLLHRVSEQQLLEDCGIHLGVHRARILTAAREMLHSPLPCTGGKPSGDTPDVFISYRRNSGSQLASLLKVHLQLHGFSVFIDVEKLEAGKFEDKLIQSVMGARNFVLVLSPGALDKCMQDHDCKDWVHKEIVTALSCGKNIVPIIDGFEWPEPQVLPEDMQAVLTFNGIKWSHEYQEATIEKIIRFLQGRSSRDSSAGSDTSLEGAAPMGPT
Procedure, shortened: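 SH-SY5Y cells were pretreated in situ with compound for 3 h (0.1% DMSO), then given 50 μM vacor for 4 h. Pellets were resuspended in DPBS and quenched with cold methanol:acetonitrile (1:1) containing 100 pmol 8-Br-cADPR internal standard. Extraction used three freeze/sonication cycles, −20 °C for 1 h, centrifugation, drying and resuspension. cADPR was measured by LC-MS/MS, normalized to total protein; mean ± SEM of three independent experiments.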

C=CC(=O)N1[C@@H](c2ccc3c(c2)OCO3)c2[nH]c3ccccc3c2C[C@H]1C(=O)NC [MY-9A]
blockade of vacor-induced neurite degeneration (mouse DRG neurons; 1–20 µM, vacor 50 µM, over 48 h): ineffective
prevention of vincristine-induced neurite degeneration (rat DRG neurons; 40 nM vincristine): weak activity
off-target cysteines also engaged by the SARM1-inactive enantiomers [1]: DCTN4_C258, KEAP1_C151, PTGES2_C110, and UBR1_C1603

C#CCNC(=O)[C@@H]1Cc2c([nH]c3ccccc23)[C@H](c2ccc3c(c2)OCO3)N1C(=O)C=C [MY-13A]
reactivity of alkyne probe with SARM1-C311A (gel-ABPP) (SARM1-C311A): very low reactivity

C#CCNC(=O)[C@H]1Cc2c([nH]c3ccccc23)[C@@H](c2ccc3c(c2)OCO3)N1C(=O)C=C [MY-13B]
labeling of recombinant mouse SARM1 by alkyne probe (mouse SARM1): lower extent of labeling
reactivity of alkyne probe with SARM1 in vitro (WT-SARM1 [2]; 20 µM): stereoselective reactivity; also recorded: maintained stereoselective engagement
reactivity of alkyne probe with SARM1-C311A (gel-ABPP) (SARM1-C311A): very low reactivity
reactivity of alkyne probe with WT-SARM1 (gel-ABPP) (WT-SARM1 [3]; 20 µM): reacted strongly

NC(=O)c1ccc[n+]([C@@H]2O[C@H](COP(=O)([O-])OP(=O)(O)OC[C@H]3O[C@@H](n4cnc5c(N)ncnc54)[C@H](O)[C@@H]3O)[C@@H](O)[C@H]2O)c1 [NAD^+, nicotinamide adenine dinucleotide, reference compound]
effect of metabolite on MY-13B engagement of SARM1 (WT-SARM1 [2]): neither metabolite affected MY-13B engagement

NC(=O)c1ccc[n+]([C@@H]2O[C@H](COP(=O)([O-])O)[C@@H](O)[C@H]2O)c1 [NMN, nicotinamide mononucleotide, reference compound]
effect of metabolite on MY-13B engagement of SARM1 (WT-SARM1 [2]): neither metabolite affected MY-13B engagement

COC(=O)c1c(C)nc(C)c(C(=O)OCC(C)C)c1-c1ccccc1N=O [dHNN, dehydronitrosonisoldipine, reference compound]
effect of C311 mutagenesis on inhibitory activity (SARM1): only modestly impaired (∼twofold)
engagement of SARM1_C311 (effect on MY-13B reactivity) (WT-SARM1 [3]; 5–50 µM, 3 h pretreatment, MY-13B 20 µM): did not observe substantial alterations in MY-13B reactivity

O=C(NCc1cccnc1)Nc1ccc([N+](=O)[O-])cc1 [vacor]
Degeneration Index (%) (mouse DRG neurons; 8 h): ~60%
Degeneration Index (%) (mouse DRG neurons; 24 h): full degeneration
induction of cADPR production (endogenous SARM1): robust, time-dependent production of cADPR

CC[C@]1(O)C[C@H]2CN(CCc3c([nH]c4ccccc34)[C@@](C(=O)OC)(c3cc4c(cc3OC)N(C=O)[C@H]3[C@@](O)(C(=O)OC)[C@H](OC(C)=O)[C@]5(CC)C=CCN6CC[C@]43[C@@H]65)C2)C1 [vincristine, reference compound]
induction of neurite degeneration (rat DRG neurons; vincristine 40 nM): robust neurite degeneration
